A1 apoptosis 2: A1 inhibition read as caspase activation; MEF A1-2A-BIM cells, caspase-Glo luminescence, 3 h; percent of clofoctol response, DMSO zero; caspase activation, % (no concentration beside the values); 24,000 tested, under 10 active; in the data active = caspase activation above about 5.9%
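System: mouse embryonic fibroblasts co-expressing A1 and BIM (A1-2A-BIM), primed for A1 dependence; amount: 2500 cells/well; doses: 50 nL pinned compound; schedule: cells settled overnight, compound exposure 3 h at 37 °C, 5% CO2; detection: Caspase-Glo 3/7 luminescence, 1 h at room temperature; read-out: Caspase-3/7 activation, seen as rise in luminescence signal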
INS-1E rescue: INS-1E beta cell protection from cytokine death; hit rate 0.1% among 20,000; AID 488910; protection from cytokine-induced ATP loss, % at 10 µM; INS-1E cytokine-induced death, ATP luminescence, 48 h; normalised: neutral wells 0, positive control 100;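 active = mean replicate protection from cytokine-induced ATP loss at least 50% and at least 75% of replicates each reaching 50%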
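Assay system – rat INS-1E insulinoma cell line · Quantity – 8000 cells per well · Buffer or medium – RPMI without phenol red, 5% FBS · Schedule – 48 h co-treatment, 10 min post-lysis read · Technique – luminescent ATP assay (CellTiter-Glo)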
T cruzi HTS: inhibitors of intracellular Trypanosoma cruzi. activity score (inhibition), % at 5.01 µM. hit rate 4.9% among 22,000. AID 651903. intracellular Trypanosoma cruzi in host cells, plate reader; in the data active = activity score above about 55%;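 note: parasites and compound incubated about four days before reading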
Numbers stand for hits. This excerpt belongs to a sample that is enriched for hits.

Results for C=C(C)[C@@H]1CC=C(/C=N/NC(=O)c2ccccc2O)CC1 ?
A1 apoptosis 2: inactive; INS-1E rescue: inactive; T cruzi HTS: inactive

Results for COc1ccc(NC(=O)Nc2ccc3c(c2)CC(=O)N([C@H](C)CO)C[C@@H](C)[C@H](CN(C)Cc2ccc(C(F)(F)F)cc2)O3)cc1 ?
A1 apoptosis 2: inactive; INS-1E rescue: inactive; T cruzi HTS: inconclusive

What do the screens show for `C[C@H](CO)N1C[C@H](C)[C@H](CN(C)Cc2ccc(C(=O)Nc3ccccc3N)cc2)Oc2c(cccc2N(C)C)C1=O`?
INS-1E rescue: inactive; T cruzi HTS: 56

What do the screens show for `C[C@@H]1CN([C@H](C)CO)C(=O)c2cccc(NC(=O)c3ccncc3)c2O[C@H]1CN(C)CC1CC1`?
A1 apoptosis 2: inactive; INS-1E rescue: inactive; T cruzi HTS: 56

How did C[C@@H]1CN([C@H](C)CO)C(=O)Cc2cc(NC(=O)Nc3ccc4c(c3)OCO4)ccc2O[C@H]1CN(C)Cc1ccc(Oc2ccccc2)cc1 do in these assays?
A1 apoptosis 2: inactive; INS-1E rescue: inactive; T cruzi HTS: 78

How did CC(C)(C)/C=N/NC(=O)CCCCCCC(=O)O do in these assays?
INS-1E rescue: inactive; T cruzi HTS: inactive

How did C[C@@H]1CN([C@H](C)CO)C(=O)Cc2cc(NC(=O)Nc3ccccc3)ccc2O[C@@H]1CN(C)Cc1ccc(Cl)c(Cl)c1 do in these assays?
INS-1E rescue: inactive; T cruzi HTS: inactive

Results for COc1cc(Br)c(/C=N/NC(=O)c2ccccc2O)cc1OC ?
A1 apoptosis 2: inactive; INS-1E rescue: inactive; T cruzi HTS: inactive

What do the screens show for `C[C@@H]1CN([C@@H](C)CO)C(=O)c2cccc(NC(=O)C3CC3)c2O[C@@H]1CN(C)Cc1ccc(C(=O)Nc2ccccc2N)cc1`?
INS-1E rescue: 59; T cruzi HTS: inactive

Results for CC(C)(C)OC(=O)NC1(/C=N/NC(=O)CCCCCCC(=O)Nc2ccccc2O)CCCC1 ?
INS-1E rescue: inactive; T cruzi HTS: inactive

Results for CC1(C)COC(CCC/C=N/NC(=O)CCCCCCC(=O)Nc2ccccc2O)OC1 ?
INS-1E rescue: inactive; T cruzi HTS: inactive

How did N#Cc1ccc(/C=N/NC(=O)CCCCCCC(=O)Nc2ccccc2O)cc1 do in these assays?
A1 apoptosis 2: inactive; INS-1E rescue: inactive; T cruzi HTS: inactive

How did C[C@H](CO)N1C[C@H](C)[C@@H](CN(C)S(=O)(=O)c2ccc(F)cc2)Oc2ccc(NS(=O)(=O)c3ccc(F)cc3)cc2C1=O do in these assays?
T cruzi HTS: inactive

Results for C[C@@H]1CN([C@H](C)CO)C(=O)c2cccc(NC(=O)C3CC3)c2O[C@H]1CN(C)Cc1ccc(Oc2ccccc2)cc1 ?
INS-1E rescue: inactive; T cruzi HTS: 63

How did COc1ccc(O)c(/C=N/NC(=O)CCCCCCC(=O)Nc2ccccc2O)c1 do in these assays?
A1 apoptosis 2: inactive; INS-1E rescue: inactive; T cruzi HTS: inactive

Results for O=C(N1CCCCC1)[C@@]1(Cc2ccccc2)N=C(c2ccc(OCCCO)cc2)O[C@H]1c1ccccc1 ?
A1 apoptosis 2: inactive

How did C[C@H]1CN([C@@H](C)CO)C(=O)c2cccc(N(C)C)c2O[C@@H]1CN(C)Cc1ccccc1 do in these assays?
A1 apoptosis 2: inactive; INS-1E rescue: inactive; T cruzi HTS: inactive

Results for C[C@@H]1CN([C@H](C)CO)C(=O)c2cccc(NC(=O)C3CCCCC3)c2O[C@H]1CN(C)Cc1ccc(C(F)(F)F)cc1 ?
INS-1E rescue: inactive; T cruzi HTS: 78

Results for O=C(CCCCCC(=O)N/N=C/c1ccc([N+](=O)[O-])s1)NO ?
INS-1E rescue: inactive; T cruzi HTS: 64

Results for C[C@H](CO)N1C[C@H](C)[C@H](CN(C)S(=O)(=O)c2ccc(Cl)cc2)Oc2ccc(NS(=O)(=O)c3ccc(F)cc3)cc2C1=O ?
A1 apoptosis 2: inactive; INS-1E rescue: inactive; T cruzi HTS: 63

What do the screens show for `COC(=O)CCCCCCC(=O)N/N=C/c1ccc(C(F)(F)F)cc1`?
INS-1E rescue: inactive; T cruzi HTS: inactive

Results for C[C@H](CO)N1C[C@H](C)[C@H](CN(C)Cc2ccc(Oc3ccccc3)cc2)Oc2ccc(NC(=O)Nc3ccccc3)cc2CC1=O ?
INS-1E rescue: inactive; T cruzi HTS: inactive

Results for C[C@H]1CN([C@@H](C)CO)C(=O)c2cc(NS(=O)(=O)c3ccc(F)cc3)ccc2O[C@@H]1CN(C)S(=O)(=O)c1ccc(Cl)cc1 ?
A1 apoptosis 2: inactive; INS-1E rescue: inactive; T cruzi HTS: inactive

What do the screens show for `C[C@@H]1CN([C@H](C)CO)C(=O)c2cccc(NC(=O)C3CCCCC3)c2O[C@@H]1CN(C)Cc1ccc(Oc2ccccc2)cc1`?
A1 apoptosis 2: inactive; INS-1E rescue: inactive; T cruzi HTS: inactive

How did COc1cc(/C=N/NC(=O)c2cccc(C(=O)NO)c2)c(Br)cc1O do in these assays?
A1 apoptosis 2: inactive; INS-1E rescue: inactive; T cruzi HTS: inactive

Results for CC(C)=CCC[C@@H](C)C/C=N/NC(=O)CCCCCC(=O)O ?
A1 apoptosis 2: inactive; INS-1E rescue: inactive; T cruzi HTS: inactive

How did O=C(CCCCCCC(=O)Nc1ccccc1O)N/N=C/C1=CCCCC1 do in these assays?
A1 apoptosis 2: inactive; INS-1E rescue: inactive; T cruzi HTS: inactive

Results for C[C@H]1CN([C@@H](C)CO)C(=O)c2cccc(NC(=O)c3nc4ccccc4s3)c2O[C@H]1CN(C)Cc1ccc(Oc2ccccc2)cc1 ?
A1 apoptosis 2: inactive; INS-1E rescue: inactive; T cruzi HTS: 68

What do the screens show for `Cc1ccc(S(=O)(=O)Nc2ccc3c(c2)C(=O)N([C@@H](C)CO)C[C@@H](C)[C@@H](CN(C)Cc2ccc(C(F)(F)F)cc2)OCCCC[C@H](C)O3)cc1`?
A1 apoptosis 2: inactive

Results for C[C@@H]1CN([C@H](C)CO)C(=O)Cc2cc(NC(=O)Cc3ccccc3)ccc2O[C@H]1CN(C)Cc1ccc2c(c1)OCO2 ?
INS-1E rescue: inactive; T cruzi HTS: inactive

Results for C=CCNC(=O)[C@H]1[C@@H]2C(=O)O[C@@H](c3ccccc3)[C@@H](c3ccccc3)N2[C@@H](c2ccc(OCCO)cc2)[C@]12C(=O)N(C(=O)OCCOC)c1ccc(C#CCC(C(=O)OC)C(=O)OC)cc12 ?
A1 apoptosis 2: inactive

How did C[C@H]1CN([C@@H](C)CO)C(=O)Cc2cc(NS(=O)(=O)c3ccc(F)cc3)ccc2O[C@H]1CN(C)Cc1ccc(Cl)c(Cl)c1 do in these assays?
INS-1E rescue: inactive; T cruzi HTS: inactive

Results for C[C@@H]1CN([C@H](C)CO)C(=O)Cc2cc(NS(=O)(=O)c3ccc(Cl)cc3)ccc2O[C@@H]1CN(C)Cc1ccncc1 ?
A1 apoptosis 2: inactive; INS-1E rescue: inactive; T cruzi HTS: 76

How did C[C@@H]1CN([C@@H](C)CO)C(=O)c2cccc(NC(=O)c3ccncc3)c2O[C@@H]1CN(C)Cc1ccccc1 do in these assays?
INS-1E rescue: inactive; T cruzi HTS: inactive

Results for C[C@@H]1CN([C@H](C)CO)C(=O)c2cccc(NC(=O)Nc3ccccc3)c2O[C@H]1CN(C)Cc1ccc(C(F)(F)F)cc1 ?
A1 apoptosis 2: inactive; INS-1E rescue: inactive; T cruzi HTS: inactive

Results for C=C(C)[C@@H]1CC=C(/C=N/NC(=O)CCCCCCC(=O)Nc2ccccc2O)CC1 ?
A1 apoptosis 2: inactive; INS-1E rescue: inactive; T cruzi HTS: inactive

From PubChem BioAssay
